Data published in ChEMBL document CHEMBL2169868, “Flavone-based novel antidiabetic and antidyslipidemic agents” (J Med Chem, 2012).
Calls of active or inactive are those of the source. The rule behind the calls is not given here.

Tests used:
Syrian golden hamster [1] = experiment: Antidyslipidemic activity in high fructose and high-fat diet fed dyslipidemic Syrian golden hamster model assessed as reduction in body weight at 100 mg/kg/day for 7 days; type: functional, organism-based; conditions: Mesocricetus auratus
Procedure, shortened: (§1)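 Syrian golden hamsters fed high-fructose high-fat diet; oral dosing in 1% gum acacia at 10, 30, 100 mg/kg (or 25 mg/kg) for 7 days, sham control given vehicle; plasma TG, cholesterol, LDL-C, HDL-C, glycerol and NEFA (kits), lipoprotein lipase activity and body weight; % change versus HFD control, six hamsters per group.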

Syrian golden hamster [2] = experiment: Antidyslipidemic activity in high fructose and high-fat diet fed dyslipidemic Syrian golden hamster model assessed as increase in HDL-cholesterol level at 100 mg/kg/day for 7 days; type: functional, Mesocricetus auratus
Syrian golden hamster [3] = experiment: Antidyslipidemic activity in high fructose and high-fat diet fed dyslipidemic Syrian golden hamster model assessed as reduction in LDL-cholesterol level at 100 mg/kg/day for 7 days; type: functional, Mesocricetus auratus; parameters: scale not given: the % may be the effect or the level left; procedure, shortened: as §1
Syrian golden hamster [4] = experiment: Antidyslipidemic activity in high fructose and high-fat diet fed dyslipidemic Syrian golden hamster model assessed as reduction in cholesterol level at 100 mg/kg/day for 7 days; type: functional, Mesocricetus auratus; parameters: scale not given: the % may be the effect or the level left
Syrian golden hamster [5] = experiment: Antidyslipidemic activity in high fructose and high-fat diet fed dyslipidemic Syrian golden hamster model assessed as reduction in triglyceride level at 100 mg/kg/day for 7 days; type: functional, Mesocricetus auratus; parameters: scale not given: the % may be the effect or the level left; procedure, shortened: as §1
Mus musculus [6] = experiment: Reduction in body weight in diabetic C57BL/KsJ db/db mouse model in hyperglycemia at 25 mg/kg, po qd for 10 days relative to untreated control; type: functional
Procedure, shortened: (§2)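 db/db mice (C57BL/KsJ, 12−18 weeks, 40−50 g, glucose 200−350 mg/dL), housed at 23 ± 2.0 °C on a 12 h light cycle. Oral dosing daily for 10 days. Blood glucose checked each morning through day 9. Body weight recorded daily from day 1 to day 10. Mean % change versus vehicle, 5 mice per group; Student t test.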

Mus musculus [7] = experiment: Antihyperglycemic activity in diabetic C57BL/KsJ db/db mouse model assessed as reduction in plasma insulin level in hyperglycemia at 25 mg/kg, po qd for 10 days; type: functional; parameters: scale not given: the % may be the effect or the level left
Procedure, shortened: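 db/db mice dosed orally every day for 10 days. On day 11, retro-orbital blood was drawn and plasma insulin measured. Mean % change versus vehicle-treated control, 5 mice per group; Student t test.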

Mus musculus [8] = experiment: Antidyslipidemic activity in diabetic C57BL/KsJ db/db mouse model assessed as increase in plasma HDL-C/cholesterol ratio at 25 mg/kg, po qd for 10 days; type: functional
Procedure, shortened: (§3)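 db/db mice (blood glucose 200−350, TG 170−250, cholesterol 170−250, HDL-C 32−40 mg/dL) dosed orally at 25 mg/kg daily for 10 days; retro-orbital blood taken on day 11 for plasma TG, cholesterol and HDL-C (and HDL-C/CHOL ratio); mean % change versus vehicle control, 5 mice per group; Student t test.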

Mus musculus [9] = experiment: Antidyslipidemic activity in diabetic C57BL/KsJ db/db mouse model assessed as reduction in plasma cholesterol level at 25 mg/kg, po qd for 10 days; type: functional; parameters: scale not given: the % may be the effect or the level left; procedure, shortened: as §3
Mus musculus [10] = experiment: Antidyslipidemic activity in diabetic C57BL/KsJ db/db mouse model assessed as increase in plasma HDL-cholesterol level at 25 mg/kg, po qd for 10 days; type: functional; procedure, shortened: as §3
Mus musculus [11] = experiment: Antidyslipidemic activity in diabetic C57BL/KsJ db/db mouse model assessed as reduction in plasma triglyceride level at 25 mg/kg, po qd for 10 days; type: functional; parameters: scale not given: the % may be the effect or the level left; procedure, shortened: as §3
Mus musculus [12] = experiment: Antihyperglycemic activity in diabetic C57BL/KsJ db/db mouse model assessed as improvement in glucose tolerance in hyperglycemia at 25 mg/kg, po qd for 10 days; type: functional
Procedure, shortened: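 Male/female C57BL/KsJ db/db mice, 12−18 weeks, 40−50 g, selected for glucose 200−350 mg/dL. Oral dosing daily for 10 days. OGTT on day 10 after an overnight fast: compound at −30 min, then 3 g/kg oral glucose at 0 min. Glucose read at 30, 60, 90 and 120 min. AUC taken versus vehicle, 5 mice per group.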

Mus musculus [13] = experiment: Antihyperglycemic activity in diabetic C57BL/KsJ db/db mouse model assessed as reduction in hyperglycemia at 25 mg/kg, po qd for 10 days; type: functional; parameters: scale not given: the % may be the effect or the level left; procedure, shortened: as §2
Rattus norvegicus [14] = experiment: Antihyperlipidemic activity in Triton-induced dyslipidemic Wistar rat model assessed as reduction in phospholipid level at 100 mg/kg, po; type: functional; parameters: scale not given: the % may be the effect or the level left
Procedure, shortened: (§4)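 Male Wistar rats, 8−10 weeks, about 160 g, fed normal pellet diet. Triton X-100 given at 400 mg/kg ip; compound given orally in 1% gum acacia. Retro-orbital blood taken 18 h after Triton and serum separated at 1500g for 10 min. TG and cholesterol measured by kit. Mean % change versus dyslipidemic control, 5 animals.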

Rattus norvegicus [15] = experiment: Antihyperlipidemic activity in Triton-induced dyslipidemic Wistar rat model assessed as reduction in cholesterol level at 100 mg/kg, po; type: functional; parameters: scale not given: the % may be the effect or the level left; procedure, shortened: as §4
Rattus norvegicus [16] = experiment: Antihyperlipidemic activity in Triton-induced dyslipidemic Wistar rat model assessed as reduction in triglyceride level at 100 mg/kg, po; type: functional; parameters: scale not given: the % may be the effect or the level left; procedure, shortened: as §4
Rattus norvegicus [17] = experiment: Antidiabetic activity in sucrose loaded Wistar rat model assessed as reduction in glucose levels at 100 mg/kg, po; type: functional; parameters: scale not given: the % may be the effect or the level left
Syrian golden hamster [18] = experiment: Reduction in body weight in high fructose and high-fat diet fed dyslipidemic Syrian golden hamster model at 30 mg/kg/day, po for 7 days; type: functional, Mesocricetus auratus; parameters: scale not given: the % may be the effect or the level left
Procedure, shortened: (§5)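 HFD-fed Syrian golden hamsters, six per group, fed a high-fructose diet. Oral dosing in 1% gum acacia for 7 days. Sham group received vehicle. Plasma TG was measured and body weight tracked. Results given as % change versus HFD control.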

Syrian golden hamster [19] = experiment: Antidyslipidemic activity in high fructose and high-fat diet fed dyslipidemic Syrian golden hamster model assessed as increase in lipoprotein lipase level at 30 mg/kg/day, po for 7 day, po; type: functional, Mesocricetus auratus; procedure, shortened: as §1
Syrian golden hamster [20] = experiment: Antidyslipidemic activity in high fructose and high-fat diet fed dyslipidemic Syrian golden hamster model assessed as increase in HDL-cholesterol level at 30 mg/kg/day, po for 7 day, po; type: functional, Mesocricetus auratus; procedure, shortened: as §1
Syrian golden hamster [21] = experiment: Antidyslipidemic activity in high fructose and high-fat diet fed dyslipidemic Syrian golden hamster model assessed as reduction in NEFA level at 30 mg/kg/day, po for 7 day, po; type: functional, Mesocricetus auratus; parameters: scale not given: the % may be the effect or the level left; procedure, shortened: as §1
Syrian golden hamster [22] = experiment: Antidyslipidemic activity in high fructose and high-fat diet fed dyslipidemic Syrian golden hamster model assessed as reduction in glycerol level at 30 mg/kg/day, po for 7 day, po; type: functional, Mesocricetus auratus; parameters: scale not given: the % may be the effect or the level left; procedure, shortened: as §1
Syrian golden hamster [23] = experiment: Antidyslipidemic activity in high fructose and high-fat diet fed dyslipidemic Syrian golden hamster model assessed as reduction in LDL-cholesterol level at 30 mg/kg/day, po for 7 day, po; type: functional, Mesocricetus auratus; parameters: scale not given: the % may be the effect or the level left; procedure, shortened: as §1
Syrian golden hamster [24] = experiment: Antidyslipidemic activity in high fructose and high-fat diet fed dyslipidemic Syrian golden hamster model assessed as reduction in triglyceride level at 30 mg/kg/day, po for 7 day, po; type: functional, Mesocricetus auratus; parameters: scale not given: the % may be the effect or the level left; procedure, shortened: as §5
Syrian golden hamster [25] = experiment: Antidyslipidemic activity in high fructose and high-fat diet fed dyslipidemic Syrian golden hamster model assessed as reduction in body weight at 25 mg/kg/day for 7 days; type: functional, Mesocricetus auratus; parameters: scale not given: the % may be the effect or the level left; procedure, shortened: as §1
Syrian golden hamster [26] = experiment: Antidyslipidemic activity in high fructose and high-fat diet fed dyslipidemic Syrian golden hamster model assessed as reduction in LDL-cholesterol level at 25 mg/kg/day for 7 days; type: functional, Mesocricetus auratus; parameters: scale not given: the % may be the effect or the level left; procedure, shortened: as §1
Syrian golden hamster [27] = experiment: Antidyslipidemic activity in high fructose and high-fat diet fed dyslipidemic Syrian golden hamster model assessed as reduction in triglyceride level at 25 mg/kg/day for 7 days; type: functional, Mesocricetus auratus; parameters: scale not given: the % may be the effect or the level left; procedure, shortened: as §5
Rattus norvegicus [28] = experiment: Antidiabetic activity in sucrose challenged streptozotocin-induced diabetic Sprague-Dawley rat model assessed as reduction in glucose levels at 100 mg/kg, po measured after 5 hrs; type: functional; parameters: scale not given: the % may be the effect or the level left
Rattus norvegicus [29] = experiment: Antidiabetic activity in sucrose challenged streptozotocin-induced diabetic Sprague-Dawley rat model assessed as reduction in glucose levels at 100 mg/kg, po measured after 24 hrs; type: functional
Syrian golden hamster [30] = experiment: Antidyslipidemic activity in high fructose and high-fat diet fed dyslipidemic Syrian golden hamster model assessed as increase in HDL-cholesterol level at 25 mg/kg/day for 7 days; type: functional, Mesocricetus auratus
Syrian golden hamster [31] = experiment: Antidyslipidemic activity in high fructose and high-fat diet fed dyslipidemic Syrian golden hamster model assessed as reduction in cholesterol level at 25 mg/kg/day for 7 days; type: functional, Mesocricetus auratus; parameters: scale not given: the % may be the effect or the level left

Row | SMILES | Activity (Mus musculus [6]) | Activity (Mus musculus [7]) [%] | Percent increase in HDL-C/cholesterol ratio vs vehicle (Mus musculus [8]) | Activity (Mus musculus [9]) [%] | Activity (Mus musculus [10]) [%] | Activity (Mus musculus [11]) [%] | Activity (Mus musculus [12]) [%] | Activity (Mus musculus [13]) [%] | Activity (Rattus norvegicus [14]) [%] | Activity (Rattus norvegicus [15]) [%] | Activity (Rattus norvegicus [16]) [%] | Activity (Rattus norvegicus [17]) [%] | Activity (Rattus norvegicus [28]) [%] | Activity (Rattus norvegicus [29]) | other results
1 | CC(C)NCC(O)COc1ccc2c(=O)cc(-c3cc(O)cc(O)c3)oc2c1 (racemic) | inactive | 22.3 | 32.1 | 15.3 | 11.8 | 14.2 | 33.2 | 39.5 | 28 | 32 | 32 | 29 |  |  | Activity (Syrian golden hamster [1]): Active; Activity (Syrian golden hamster [2]): 14.9%; Activity (Syrian golden hamster [3]): 47.7%; Activity (Syrian golden hamster [4]): 13.8%; Activity (Syrian golden hamster [5]): 48.9%
2 | CC(C)OC(=O)C(C)(C)Oc1ccc(C(=O)c2ccc(Cl)cc2)cc1 [FENOFIBRATE] |  |  |  |  |  |  |  |  | 30.3 | 18.9 | 32.9 | 6.43 | 1.47 | inactive | Activity (Syrian golden hamster [18]): 10.2%; Activity (Syrian golden hamster [19]): 24.7%; Activity (Syrian golden hamster [20]): 9.68%; Activity (Syrian golden hamster [21]): 22.2%; Activity (Syrian golden hamster [22]): 22.1%; Activity (Syrian golden hamster [23]): 32.3%; Activity (Syrian golden hamster [24]): 30.2%; Activity (Syrian golden hamster [25]): 6.78%; Activity (Syrian golden hamster [26]): 26.8%; Activity (Syrian golden hamster [27]): 25.5%; Activity (Syrian golden hamster [1]): Active; Activity (Syrian golden hamster [3]): 56.3%; Activity (Syrian golden hamster [5]): 53.4%
3 | CN(CCOc1ccc(CC2SC(=O)NC2=O)cc1)c1ccccn1 (centres undefined) [ROSIGLITAZONE] | -18.3% | 40.5 | 108.7 | 32.6 | 6.98 | 24.5 | 49.5 | 54.3 |  |  |  |  |  |  | 
4 | CC(C)NCC(O)COc1ccc2c(=O)cc(-c3ccc(OCc4ccccc4)c(OCc4ccccc4)c3)oc2c1 (centres undefined) |  |  |  |  |  |  |  |  | 5 | 16 | 14 | 17.9 | 12.4 | 2.34% | 
5 | Cc1ccc(COc2cc(OCc3ccc(C)cc3)cc(-c3cc(=O)c4ccc(OCC(O)CNC(C)C)cc4o3)c2)cc1 (centres undefined) |  |  |  |  |  |  |  |  | 26.5 | 20.3 | 25.6 | 51.6 | 22.8 | 11.9% | 
6 | CC(C)NCC(O)COc1ccc2c(=O)cc(-c3cc(OCc4cc(Cl)cc(Cl)c4)cc(OCc4cc(Cl)cc(Cl)c4)c3)oc2c1 (centres undefined) |  |  |  |  |  |  |  |  | 11.8 | 22.2 | 26 | 32.7 | 22.1 | 16.2% | 
7 | Cc1ccc(COc2cc(OCc3ccc(C)cc3)cc(-c3cc(=O)c4ccc(OCC(O)CNCc5ccccc5)cc4o3)c2)cc1 (centres undefined) |  |  |  |  |  |  |  |  | 20.8 | 16.5 | 27.2 | 32 | 26.2 | 17.9% | 
8 | CC(C)(C)NC[C@@H](O)COc1ccc2c(=O)cc(-c3cc(OCc4ccccc4)cc(OCc4ccccc4)c3)oc2c1 | inactive | 18 | 28.8 | 15.9 | 8.3 | 14.1 | 33.3 | 34.1 |  |  |  |  |  |  | Activity (Syrian golden hamster [25]): 3.73%; Activity (Syrian golden hamster [30]): 7.08%; Activity (Syrian golden hamster [26]): 9.78%; Activity (Syrian golden hamster [31]): 5.52%; Activity (Syrian golden hamster [27]): 8.4%
9 | CC(C)NC[C@@H](O)COc1ccc2c(=O)cc(-c3cc(O)cc(O)c3)oc2c1 | inactive | 9.1 | 16.6 | 11.2 | 3.59 | 14.1 | 22.4 | 28.2 |  |  |  |  |  |  | 
